ARNT-TACC3 inh = disruptors of human ARNT/TACC3 interaction. AID 623870. Q9Y6A5. AlphaScreen His-ARNT PAS-B/GST-TACC3 binding, luminescence; TACC3 fragment carries E629A point mutation. hit rate 0.66% among 390,000. inhibition, % at 9.99 µM;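 active means mean inhibition of replicates at least 50% and at least half of replicates each reaching 50%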
CAL PDZ FP-1 = CAL PDZ (human) peptide binding inhibition; purified CAL PDZ, TMR-peptide fluorescence polarization, 1 h; hit rate 0.92% among 300,000; inhibition, % at 24.9 µM; AID 602252; Q9HD26;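 active means mean inhibition of at least 30% with at least half of replicates also reaching 30%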
CAL PDZ FP-2 = blocks peptide binding to human CAL PDZ domain; Q9HD26; purified CAL PDZ, TMR-peptide fluorescence polarization, 1 h; inhibition, % at 20 µM; hit rate 0.02% among 330,000; AID 504414;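 active means highest replicate inhibition of at least 40%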
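Assay system – tagged CAL PDZ protein CerCALP, purified · Timing – 1 h at RT · Compound – single point, 20 µM · Measured by – fluorescence polarization from S- and P-plane intensities, G-factor corrected · Evaluation – inhibition from polarization loss · Probe or stimulus – TMR reporter peptide T*-PRC34 · Buffer or medium – pH 7.4 phosphate-saline buffer, reducing agent, detergent, IgG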
CaV13 ICDI inh = Primary screen for inhibitors of IQ motif and Ca2+-dependent inactivation inhibitor domain binding in CACNA1D, Förster resonance energy transfer in living cells, … | HEK cells, CFP/YFP FRET ICDI-IQ, plate reader, 10 min; percent FRET-ratio fall versus neutral wells | inhibition, % at 12.3 µM | hit rate 0.098% among 340,000;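 active means mean replicate inhibition of at least 30% and at least 1% of replicates passing that level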
A number is an active result; – = inactive; · = no result given. Rows were chosen to be rich in hits. Some 1.2% of all compounds tested hit in one or more screens of this group.

SMILES	ARNT-TACC3 inh	CAL PDZ FP-1	CAL PDZ FP-2	CaV13 ICDI inh
COc1cccc(/C=N/Nc2nnc(C)n2N)c1O	58.1	–	–	–
COc1ccc(C(=O)OC2C(OC)OCC(O)C2O)cc1 (stereo not drawn)	–	44.3	–	–
N#Cc1ccsc1NC(=O)c1ccc2ncsc2c1	·	·	·	–
CN1c2ccc(-c3ccccc3F)cc2[C@H]2[C@H](CCN2C(=O)Nc2ccc(F)cc2)[C@H]1CO	–	·	·	·
CC(NC(=O)c1ccc(Br)o1)c1ccc(-n2ccnc2)cc1 (stereo not drawn)	–	35	–	–
COCc1cn(CC[C@@H]2CC[C@H](NC(=O)c3ccc(F)cc3)[C@H](CO)O2)nn1	–	·	·	·
CC(=O)OC[C@H]1O[C@@H](Sc2cccc3cccnc23)[C@H](OC(C)=O)[C@@H](OC(C)=O)[C@H]1OC(C)=O	64	–	–	–
CS(=O)(=O)Nc1ccc2c(c1)[C@H]1C[C@@H](CC(=O)NCc3cccnc3)O[C@@H](CO)[C@H]1O2	–	·	·	·
CCOc1ccc(OCC(=O)OCC(=O)Nc2ccccc2C#N)cc1	–	–	–	–
CCCC(=O)Nc1ccc2c(c1)OC[C@H](C)N(Cc1nccs1)C[C@H](C)[C@H](OC)CN(C)C2=O	–	·	·	·
COC(=O)/C=C/COc1ccccc1[N+](=O)[O-]	–	35.3	–	–
CC(=O)Nc1ccc2c(c1)C(=O)N(C)[C@H]1CC[C@H](CC(=O)N3CCc4ccccc4C3)O[C@H]1CO2	–	·	·	·
CCCCCCSc1cccc(-c2nc3ccc(C)cn3c2NC2CCCCC2)c1	–	–	–	–
O=c1[nH]c(Nc2ccccc2)cc2cc(Br)ccc12	–	–	–	–
CCn1cc(/C=N\NC(=O)c2csc3ccccc23)c(C)n1	–	31.6	·	–
O=C(C[C@@H]1C[C@H]2c3cc(NC(=O)CC4CC4)ccc3O[C@H]2[C@@H](CO)O1)NCc1ccccc1F	–	·	·	·
Cc1cc(C)nc(NC(=O)Cc2ccc(Cl)cc2)c1	–	32.6	–	–
CC(=O)c1cccc(CN2CCN(Cc3ccc(C)cc3)C(CCO)C2)c1 (stereo not drawn)	–	–	–	–
Cc1ccc(S(=O)(=O)Nc2ccc3c(c2)CC(=O)N([C@@H](C)CO)C[C@H](C)[C@@H](CN(C)Cc2ccc(Cl)c(Cl)c2)O3)cc1	–	·	·	·
CC(=O)NC(c1ccccc1)c1cc(Cl)c2cccnc2c1O (stereo not drawn)	–	–	–	–
CCCN1CCN(S(=O)(=O)c2ccc3c(c2)CCC(=O)N3)CC1	–	46	–	–
Cc1cccc(NCC(=O)NNC(=S)Nc2ccccc2)c1	46.9	–	–	–
O=C1OC(c2ccccc2)(c2ccccc2)c2ccccc21	–	–	55	–
Clc1cc(Cl)c2nc(N3CCOCC3)sc2c1	–	–	–	–
CO[C@H]1CN(C)C(=O)c2cc(NS(C)(=O)=O)ccc2OC[C@H](C)N(C(=O)C2CCCCC2)C[C@H]1C	–	·	·	·
SMILES	ARNT-TACC3 inh	CAL PDZ FP-1	CAL PDZ FP-2	CaV13 ICDI inh
O=C(COc1ccc(F)cc1)N/N=C/c1cccc2cccnc12	95.5	·	–	·
CCN1CCc2c(sc(NC(=O)Nc3ccc(Cl)c(Cl)c3)c2C(N)=O)C1	–	–	–	59.3
Cc1ccc(SCC(=O)Nc2ccccc2N2CCOCC2)cc1	–	48	–	–
C[C@H](CO)N1C[C@H](C)[C@@H](CN(C)C(=O)Nc2cccc3ccccc23)OCCCC[C@H](C)Oc2ccc(NC(=O)CCCN(C)C)cc2C1=O	–	·	·	·
O=C(COC(=O)c1ccc(Br)o1)NCc1ccc(F)cc1	–	–	–	–
O=C(COc1ccccc1[N+](=O)[O-])c1ccccc1	–	–	–	–
C/C(=N\NC(=O)c1ccc(C)cc1)c1c(C)[nH]n(-c2ccccc2)c1=O	·	–	·	–
CCN1CCN(c2ncc3c(n2)CC(c2cc(OC)c(OC)c(OC)c2)CC3=O)CC1 (stereo not drawn)	–	50	–	–
CCN(CC)c1ccc(/C=N/NC(=O)Cc2cccs2)c(O)c1	32	–	–	–
Fc1cccc(Cc2noc(CN3CCSCC3)n2)c1	–	57	–	–
NS(=O)(=O)c1ccc(NC(=O)COC(=O)CCC2CCCCC2)cc1	–	–	–	–
O=C(CSc1nnc(CNC(=O)c2ccc(F)cc2)o1)NCc1ccccc1	–	–	–	–
COc1ccccc1OCCSc1nc2ccccc2n1CC(N)=O	–	58.8	·	–
COc1ccccc1NC(=O)CN1CCC(c2nc3ccc(C)cc3[nH]2)CC1	–	93	–	–
C[C@@H]1CN([C@H](C)CO)C(=O)c2cc(NC(=O)NC3CCCCC3)ccc2O[C@@H](C)CCCCO[C@@H]1CN(C)Cc1ccncc1	–	·	·	·
Nc1cccc(/C=C/c2ccncc2)c1	·	74	–	–
N#Cc1ccccc1NC(=O)COC(=O)COc1ccccc1[N+](=O)[O-]	–	35	–	–
CC(=O)N1CCC(=NNC(=O)c2cc3ccccc3cc2O)CC1	–	55.3	–	–
Cc1ccccc1-c1ccc([C@H]2[C@@H](CO)N3CCCCN(S(C)(=O)=O)C[C@H]23)cc1	–	·	·	·
CNC[C@@H]1Oc2c(NS(=O)(=O)c3cccs3)cccc2C(=O)N([C@H](C)CO)C[C@@H]1C	–	·	·	·
COCC(C)n1c(SCC(=O)N2CC(=O)Nc3ccccc32)nc2ccccc2c1=O (stereo not drawn)	–	47	–	–
O=c1cccc2c1c1cc[nH]c3ccc(=O)n2c31	–	49	–	·
O=C(Nc1ccccc1)N1CCCCN2[C@H](CO)[C@H](c3ccc(C#Cc4ccccn4)cc3)[C@H]2C1	11	·	·	·
C[C@H]1CN([C@@H](C)CO)C(=O)c2cc(Br)cnc2O[C@@H]1CN(C)C(=O)Nc1ccccc1	–	·	·	·
CCOC(=O)c1c[nH]c2c(Cl)ccc(Cl)c2c1=O	·	·	–	–
SMILES	ARNT-TACC3 inh	CAL PDZ FP-1	CAL PDZ FP-2	CaV13 ICDI inh
COc1cc(C2CC(=O)NC(SCC(=O)Nc3ccccc3C)=C2C#N)ccc1O (stereo not drawn)	68	–	–	–
CN(C)C(=O)[C@H]1[C@H](CO)[C@H]2Cn3c(ccc(-c4ccncc4)c3=O)[C@@H]1N2CC1CC1	–	·	·	·
COc1c(Cl)cc(Br)c(OC)c1C(=O)NC(=O)Nc1nc(C)cc(C)n1	–	82.8	–	–
CC(=O)n1nc(-c2ccncc2)nc1SCC(=O)Nc1cccc(Cl)c1	–	45	–	–
Cc1ccc(NC(=O)c2cc3cccc([N+](=O)[O-])c3[nH]2)cc1	–	67	–	–
COc1cc(CNCc2ccccn2)ccc1OCc1ccc(Cl)c(Cl)c1	–	–	–	–
COc1ccc(-c2[nH]ncc2/C=N/NC(=O)c2cccc([N+](=O)[O-])c2)cc1OC	–	–	–	–
CC(C)(C)S(=O)(=O)c1cnc(N2CCCCC2)nc1N	–	50	–	–
O=C(CC1C(=O)NCCN1Cc1ccc(-c2ccccc2)cc1)NCc1ccccc1 (stereo not drawn)	–	–	–	–
CC(C)(C)OC(=O)NCCC(=O)N/N=C/c1ccc2ncccc2c1	–	·	–	–
CC1CC(C)CN(CCCNC(=O)CCC(=O)N2CC(C)Oc3ccccc32)C1 (stereo not drawn)	·	·	–	38.4
